Source: ChEMBL document CHEMBL1152376, “N-[(Dihydroxyphenyl)acyl]serotonins as potent inhibitors of tyrosinase from mouse and human melanoma cells” (Bioorg Med Chem Lett, 2009)
pIC50, pKi: −log10 of the molar value. Calls of active or inactive are those of the source. The calls are words filed in the database; no cut-off is given here.

Experiments:
Tyrosinase [1] = biological target: T1, Tyrosinase (Mus musculus, UniProt P11344); assay: Apparent noncompetitive inhibition of catecholase activity of tyrosinase in mouse B16 cells by Lineweaver-Burke plot analysis; format: cell-based; conditions: read-out: Ki(app)
T1 sequence (P11344 whole entry): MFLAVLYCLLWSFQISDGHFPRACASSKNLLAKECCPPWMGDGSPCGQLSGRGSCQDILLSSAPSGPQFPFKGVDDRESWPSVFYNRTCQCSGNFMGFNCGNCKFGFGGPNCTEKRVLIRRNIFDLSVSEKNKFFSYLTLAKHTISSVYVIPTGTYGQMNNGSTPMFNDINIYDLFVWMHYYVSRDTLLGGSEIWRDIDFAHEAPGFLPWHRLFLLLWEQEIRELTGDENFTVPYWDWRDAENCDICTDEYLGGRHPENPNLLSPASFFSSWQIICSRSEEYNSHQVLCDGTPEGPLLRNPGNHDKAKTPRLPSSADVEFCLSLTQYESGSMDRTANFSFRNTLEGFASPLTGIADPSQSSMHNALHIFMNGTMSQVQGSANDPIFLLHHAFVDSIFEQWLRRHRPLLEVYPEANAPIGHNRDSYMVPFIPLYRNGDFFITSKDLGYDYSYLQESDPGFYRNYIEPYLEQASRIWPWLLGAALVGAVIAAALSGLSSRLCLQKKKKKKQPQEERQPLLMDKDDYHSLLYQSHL
In short: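 Tyrosinase extracted from B16 cells (DMEM, 15% FBS) was assayed with L-DOPA in 50 mM phosphate buffer pH 6.8 at 37 °C. Dopachrome formation over 5 min was read at 475 nm (ε = 3700 M⁻¹ cm⁻¹). Inhibitor was tested at several fixed levels (e.g. 0–70 µM), L-DOPA was varied, Lineweaver–Burk lines were fitted by least squares, and apparent Ki was derived.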

B16 [2] = assay: Cytotoxicity against mouse B16 cells assessed as cell viability at 10 to 30 uM after 2 days by tetrazolium reduction assay; format: cell-based; conditions: b16, 48 h
In short: (§1)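 B16 cells seeded at 1.5 × 10⁴ per well, cultured 1 day, then given compound in ethanol (stock 0–10 mM) and incubated 2 days. Medium aspirated and viability measured with a tetrazolium reagent. Values are means of 8 or 9 wells, with Student's t-test against control.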

[3] = Cytotoxicity against mouse B16 cells assessed as cell viability at 20 uM after 2 days by tetrazolium reduction assay; format: cell-based; conditions: read-out: Activity; in short: as §1
B16 [4] = assay: Antimelanogenic activity in mouse B16 cells assessed as inhibition of extracellular melanin formation after 2 days; conditions: B16, 48 h
Tyrosinase [5] = biological target: T1, Tyrosinase; assay: Inhibition of catecholase activity of tyrosinase in mouse B16 cells assessed as dopachrome formation; format: cell-based
[6] = Cytotoxicity against human HMVII cells assessed as cell viability at 40 uM after 2 days by tetrazolium reduction assay; format: cell-based; conditions: hmv-2, 48 h
In short: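 HMV-II cells given compound in ethanol and incubated 2 days, then viability measured by tetrazolium reduction. Values are % control, mean ± SEM (n = 3–4) from a representative repeated experiment.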

B16 [7] = assay: Antimelanogenic activity in mouse B16 cells assessed as inhibition of intracellular melanin accumulation at 2 to 40 uM after 2 days; format: functional, cell-based
In short: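 B16 cells grown in DMEM with 15% FBS, seeded at 7.5 × 10⁴ cells per well, cultured 1 day, then given compound in ethanol and incubated 2 days. Cells scraped, washed with PBS and sonicated in 0.2 ml 1 N NaOH. Intracellular melanin read as homogenate absorbance at 415 nm, expressed as % control.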

B16 [8] = assay: Ratio of IC50 of drug to IC50 of kojic acid for antimelanogenic activity in mouse B16 cells; format: functional
In short: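 B16 cells (1.5 × 10⁴ per well) were cultured 1 day, given compound in ethanol (stock 0–10 mM), and incubated 2 days. Medium darkening from extracellular melanin was read at 415 nm and IC50 derived.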

B16 [9] = assay: Cytotoxicity against mouse B16 cells assessed as cell viability at < 30 uM after 2 days by tetrazolium reduction assay; format: cell-based; conditions: b16, 48 h; in short: as §1
[10] = Antimelanogenic activity in human HMVII cells assessed as inhibition of intracellular melanin accumulation at 20 to 40 uM after 2 days; format: functional, HMV-2
[11] = biological target: T2, Tyrosinase (Mus musculus) (UniProt P11344); assay: Inhibition of catecholase activity of tyrosinase in mouse B16 cells assessed as residual activity at […] measured after preincubation presence of L-DOPA substrate; format: cell-based; conditions: TDE = time-dependent effect
T2 sequence (whole entry): T1 sequence (P11344 whole entry)
In short: (§2)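 Enzyme was preincubated with inhibitor (added in ethanol as a 20 mM stock) in 50 mM phosphate buffer pH 6.8, with or without 0.125 mM L-DOPA, at 37 °C for 5, 10, 20 or 30 min. Buffer containing 5.3 mM L-DOPA was then added and dopachrome read at 475 nm. Control (=100) was 31 min preincubation without inhibitor; mean ± sd, n = 3.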

[12] = biological target: T2, Tyrosinase (Mus musculus); assay: Inhibition of catecholase activity of tyrosinase in mouse B16 cells assessed as residual activity at […] preincubated for 5 to 30 mins in absence of L-DOPA substrate; format: cell-based; in short: as §2
[13] = Cytotoxicity against mouse B16 cells assessed as cell viability at 200 uM after 2 days by tetrazolium reduction assay; format: cell-based; conditions: read-out: Activity
In short: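 B16 mouse melanoma cells in DMEM with 15% FBS, seeded at 1.5 × 10⁴ cells per well and cultured 1 day. Compound then added in ethanol and incubated 2 days. Medium aspirated and viability read with a tetrazolium reagent. Means of 8 or 9 wells, Student's t-test versus control.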

Compound | pIC50 (B16 [4]) | pIC50 (Tyrosinase [5]) | Activity (B16 [2]) | viability at 48 h, 20 µM [3] | other results
NC(=O)c1ccc(O)c(O)c1 [PROTOCATECHUAMIDE] | – | – | – | – | pKi (Tyrosinase [1]; in the assay text read “Competitive” for “Apparent noncompetitive”): 2.43
O=C(NCCc1c[nH]c2ccccc12)c1ccccc1 | – | – | Toxic | 85% | –
NCCc1c[nH]c2ccc(O)cc12 [SEROTONIN] | < 4.52 | 3.26 | – | 101% | –
COc1ccc2[nH]cc(CCNC(=O)/C=C/c3ccc(O)c(O)c3)c2c1 | – | – | Toxic | 41% | –
O=C(/C=C/c1ccc(O)c(O)c1)NCCc1c[nH]c2ccccc12 | – | – | Toxic | 54% | –
O=C(NCCc1c[nH]c2ccccc12)c1ccc(O)cc1 | < 4.52 | – | – | 94% | –
O=C(/C=C/c1ccc(O)c(O)c1)NCCc1ccc(O)cc1 | – | – | Toxic | 84% | –
O=C(NCCc1c[nH]c2ccc(O)cc12)c1ccccc1 | < 4.52 | 3.48 | – | 96% | –
O=c1cc(CO)occ1O [KOJIC ACID] | 3.95 | – | – | – | viability at 48 h, 200 µM [13]: 99%
Oc1ccc2[nH]ccc2c1 | 4.89 | 4.17 | – | 100% | –
O=C(NCCc1c[nH]c2ccccc12)c1ccc(O)c(O)c1 | – | – | Toxic | 69% | –
O=C(NCCc1ccc(O)cc1)c1ccc(O)c(O)c1 | – | – | Toxic | 88% | –

Further lines, with some results ahead:

pIC50 (B16 [4]) | pIC50 (Tyrosinase [5]) | Compound | Activity (B16 [2]) | viability at 48 h, 20 µM [3] | other results
< 4.52 | 3.63 | O=C(NCCc1c[nH]c2ccc(O)cc12)c1ccc(O)cc1 | – | 100% | –
5.52 | 4.14 | O=C(NCCc1c[nH]c2ccc(O)cc12)c1ccc(O)c(O)c1 | – | 99% | Activity [6]: Toxic; Activity (B16 [7]): inactive; Ratio IC50 (B16 [8]): 40; Activity (B16 [9]): Non-toxic; pKi (Tyrosinase [1]): 4.19; inhibition (INH) [10]: 20%
< 4.52 | – | COc1cc(/C=C/C(=O)NCCc2c[nH]c3ccccc23)ccc1O | – | 102% | –
< 4.52 | 3.51 | CC(=O)NCCc1c[nH]c2ccc(O)cc12 [ACETYLSEROTONIN] | – | 93% | Activity [11]: tde; Activity [12]: Active; pKi (Tyrosinase [1]): 3.62
4.64 | 3.67 | COc1cc(/C=C/C(=O)NCCc2c[nH]c3ccc(O)cc23)ccc1O [N-FERULOYL SEROTONIN] | – | 100% | Activity (B16 [9]): Non-toxic
< 4.52 | 3.68 | COc1cc(C(=O)NCCc2c[nH]c3ccc(O)cc23)ccc1O | – | 93% | Activity (B16 [9]): Non-toxic
4.82 | 4.55 | O=C(/C=C/c1ccc(O)c(O)c1)NCCc1c[nH]c2ccc(O)cc12 [N-CAFFEOYLSEROTONIN] | – | 99% | Activity (B16 [9]): Non-toxic
4.82 | 4.38 | O=C(NCCc1c[nH]c2ccc(O)cc12)c1ccc(O)cc1O | – | 101% | Activity (B16 [9]): Non-toxic
